Results published in publication PMC3259211 (Journal of Controlled Release, 2011).

Experiments:
progenitor cells = experiment: Mouse progenitor colony assay; type: in vivo, mice; conditions: 50 µg, post injection; in words
How it was run: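 Mice were injected s.c. with 50 µg peptide; untreated mice were controls. 150 µL blood per mouse was plated in 3 mL MethoCult GF. Colonies were counted by inverted microscope 14 days after plating. Each group had ≥3 mice, assayed in duplicate per mouse.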

CXCR4 = CXCR4 (Homo sapiens, UniProt P61073); conditions: read-out: IC50 (binding to CXCR4); reported for T140; ref [26]; cited from earlier work
white blood cells (WBCs) = experiment: Mobilization of white blood cells to peripheral blood; type: in vivo, mice; conditions: 50 µg per mouse s.c., 2 h; in words
How it was run: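 Normal mice received 50 µg test peptide s.c. in 200 µL; untreated mice were controls. Heart blood was taken under anaesthesia at 30 min, 1 h and 2 h. 100 µL blood was RBC-lysed, blocked 10 min on ice with 2% rat and 2% mouse serum, and stained for CD45.2, CD3, B220, CD11b, Gr-1 and F4/80. Cells were counted by flow cytometry with counting beads, WBCs gated as CD45.2⁺. Groups had ≥3 mice; two experiments.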

stem cells = conditions: mice; ref [12]; cited from earlier work
[1] = system: Jurkat cells (CXCL12-induced migration); conditions: Jurkat T-cells; ref [30]; cited from earlier work

CXCR4, sequence (P61073 whole entry): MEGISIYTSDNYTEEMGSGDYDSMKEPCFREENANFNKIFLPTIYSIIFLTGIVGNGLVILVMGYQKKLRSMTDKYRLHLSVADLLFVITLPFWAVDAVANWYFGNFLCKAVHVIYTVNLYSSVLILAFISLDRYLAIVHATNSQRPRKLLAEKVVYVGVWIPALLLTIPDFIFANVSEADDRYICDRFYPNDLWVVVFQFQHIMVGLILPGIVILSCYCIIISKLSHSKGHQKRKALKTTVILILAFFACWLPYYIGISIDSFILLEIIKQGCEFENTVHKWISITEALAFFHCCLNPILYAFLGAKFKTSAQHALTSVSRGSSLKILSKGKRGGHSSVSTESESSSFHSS

Row | Substance | time course of progenitors in the blood (progenitor cells) | IC50 (CXCR4) [nM] | time course of WBC numbers in the blood (white blood cells (WBCs)) | in vivo mobilization of stem cells from the bone marrow (stem cells) | lowest concentration that induces maximal migration [1] [ng/mL]
1 | 4-F-benzoyl-TN14003 [T140] | increased steadily and remained substantially elevated between 2 and 4 h post injection | 2.5 | remained relatively stable after 2 h | induces in vivo mobilization of stem cells from the bone marrow, which is additive in effect with G-CSF treatment | 
2 | CXCL12: natural human ligand of CXCR4, chemokine CXCL12/SDF-1 |  |  |  |  | 100
